# Measurements from PubChem BioAssay AID463111 (Johns Hopkins Ion Channel Center, 2010).
# Out of some 310,000 compounds screened, about 2,800 (0.9%) were called active.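 How the source made its calls: active means B-score of the integrated calcium signal more than 4 SD below the library mean, with starting fluorescence not abnormally high; inactive means the rest.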 The list comes from a sample in which actives are over-represented; it also holds similar structures and randomly drawn compounds. Residues, ends and D or L forms follow the SMILES beside them. *: point of attachment. Bz = O=C(c1ccccc1)*
# Assay: RGS4 potentiators or activators, primary screen, cell-based, HEK293 M3R inducible RGS4, calcium flux (AID 463111);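 on B-score: negative B-score means reduced calcium response which marks RGS4 activation or potentiation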
# Conditions: HEK293 M3R/inducible RGS4, carbachol calcium flux Fluo4, at 10 µM; hits give low values
# Summary of the method: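 Test system: HEK293 cells with stable M3R and inducible RGS4; also added: carbachol at ECmax as muscarinic agonist stimulus; schedule: dye loading 30 min 37 °C, buffer rest 30 min RT; technique: kinetic calcium fluorescence imaging with Fluo4-AM dye, 2 µM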
row,Compound,B-score
1,CCOc1ccccc1NC(=O)Cn1ncc2ccc([N+](=O)[O-])cc21,inactive
2,CN(Cc1ccccc1)c1nc2c(c(=O)[nH]c(=O)n2C)n1CCSc1nc2ccccc2[nH]1,inactive
3,C=CCn1c(=O)c(C(=O)NCc2ccc3c(c2)OCO3)c(O)c2ccccc21,inactive
4,COc1ccccc1NC(=O)N1CCCC1C(=O)NCc1cccs1 (stereo not given),inactive
5,CSc1ccc(NC(=O)/C=C/C(=O)O)cc1,inactive
6,CC(C)N(Cc1ccccc1)C(=O)COC(=O)c1ccccc1SCC(=O)N1CCCC1,-8.67 (active)
7,Cc1ccc(-n2[nH]c(C)c(/C=N/N3C(=O)c4cccc5cccc(c45)C3=O)c2=O)cc1,-9.28 (active)
8,Oc1oc(-c2ccccc2Br)nc1/C=N/c1ccccn1,inactive
9,O=C(NC(Cc1ccccc1)C(=O)N1CCCC1C(=O)O)c1ccccc1 (stereo not drawn) (Bz-Phe-Pro-OH; configuration not given here),inactive
10,Cc1cc(C=O)c(C)n1-c1ccc(NC2CCCCC2)c([N+](=O)[O-])c1,-7.21 (active)
11,c1ccc(-c2cc3c(NCC4COc5ccccc5O4)ncnc3s2)cc1 (stereo not given),inactive
12,Cc1ccc(-c2nn(-c3ccccc3)cc2C(=O)NCCCN2CCCC2=O)cc1,inactive
13,Cc1ccc(-n2c(-c3ccc(Cl)cc3)n[nH]c2=S)cc1,inactive
14,Cc1cnc(C(=O)N2CCCC(N3CCN(c4ccccc4F)CC3)C2)cn1 (stereo not given),inactive
15,Cc1ccc(-c2nc(CS(=O)(=O)CC(=O)NCc3ccc4c(c3)OCO4)c(C)o2)cc1,inactive
16,CCCN1CCN(C(=O)CCCNC(=O)c2ccc(Cl)cc2)CC1,inactive
17,COc1ccc(C(=O)NC2CCCc3c2cnn3-c2cccc(C)c2C)c(OC)n1 (stereo not given),-10.2 (active)
18,CC(=O)C1C(c2cccc(Oc3ccccc3)c2)NC(=O)NC1(O)C(F)(F)F (stereo not given),inactive
19,CC(C)CN(C(=O)Cn1c(=O)cnc2ccccc21)C1CCS(=O)(=O)C1 (stereo not given),inactive
20,Cc1ccc(OCCOc2cccc(/C=N/NC(N)=O)c2)cc1,inactive
21,CN(C)CCOCCOc1ccc(Cl)c2ccccc12,inactive
22,CCn1c(SC)nc(O)c(C(c2ccc(OC)c(O)c2)c2c(O)nc(SC)n(CC)c2=O)c1=O,inactive

row,Compound,B-score
1,COc1cccc(NC(=O)N2C3CCCC2CC(NC(C)=O)C3)c1 (stereo not given),inactive
2,O=C(Nc1nccs1)C1CCN(S(=O)(=O)c2ccc(Cl)c(C(F)(F)F)c2)CC1,inactive
3,CCC(c1nnnn1C1CCCC1)N1CCN(C(=O)c2ccco2)CC1 (stereo not given),inactive
4,COn1c(-c2ccc(Cl)cc2Cl)nc2ncccc21,inactive
5,COc1ccc(NC(=O)c2cc3nc(-c4ccccc4)cc(C)n3n2)cc1OC,inactive
6,CCS(=O)(=O)Nc1ccc(C2=NN(S(=O)(=O)c3ccc(F)cc3)C(c3ccco3)C2)cc1 (stereo not given),-7.77 (active)
7,O=C(NCCc1ccccn1)c1cc(C(=O)C2CCCCC2)c[nH]1,inactive
8,CCC(C)c1ccc(NC(=S)NCc2ccccn2)cc1 (stereo not given),inactive
9,Cc1nnc(SCC(=O)NNC(=O)c2ccc(Cl)cc2)n1CC1CCCO1 (stereo not given),inactive
10,Cc1ccccc1-n1nc(SCC(=O)O)sc1=S,inactive
11,COc1ccc(C2=NN(C(=O)CSc3nc(=O)n4ccc(C)cc4n3)C(c3ccc(C)cc3)C2)cc1 (stereo not given),inactive
12,COc1ccc(NC(=O)c2sc3nc(C)nc(N4CCN(c5ccccn5)CC4)c3c2C)c(OC)c1,inactive
13,COc1ccc(Cl)cc1NC(=O)CCS(=O)(=O)c1cc2c(cc1C)NC(=O)CO2,-7.02 (active)
14,Cc1cc(NC(=O)CCN2CCN(Cc3ccccc3)CC2)ccc1Br,inactive
15,CCC(CC)COC(=O)C1=C(C)NC(=O)NC1c1ccc([N+](=O)[O-])cc1 (stereo not given),inactive
16,CC(=O)N1CCN(S(=O)(=O)c2c(F)cc(F)c(Cl)c2F)CC1,inactive
17,O=C(CN1C(=O)c2cccnc2Oc2ccc(Cl)cc21)NCCc1ccccc1,inactive
18,O=C(NCC1CCCO1)c1cc2c([nH]c3ccccc32)c(-c2ccc(F)cc2)n1 (stereo not given),-11.5 (active)
19,Cc1cccc(NS(=O)(=O)c2ccc(C(=O)NCC(C)(C)N3CCOCC3)cc2)c1C,inactive
20,O=C(NCc1ccncc1)C(=O)NCC1OCCN1S(=O)(=O)c1ccc(Br)cc1 (stereo not given),inactive
21,CCOC(=O)c1c(NC(=S)NC)sc2c1CCCC2,inactive
22,CC(C)(C)NCCCOc1ccc(Cl)cc1C(C)(C)C,inactive

row,Compound,B-score
1,Cc1ccccc1C(OCCN(C)C)C1CCCCC1 (stereo not given),-8.62 (active)
2,CCn1ncc(CNC(=O)C2(C)CC2(Br)Br)c1C (stereo not given),inactive
3,COc1ccc(C(C(O)C(=O)c2c[nH]c3ccccc23)N2CCN(c3ccccc3)CC2)cc1 (stereo not given),inactive
4,COc1ccc(-c2csc3ncnc(N4CCN(S(=O)(=O)c5ccccc5C#N)CC4)c23)cc1,inactive
5,CCOC(=O)COc1ccc([N+](=O)[O-])cc1,inactive
6,COc1ccc(C(=O)Nc2nc(-c3ccc(S(=O)(=O)N4CCOCC4)cc3)cs2)cc1,-7.75 (active)
7,O=C1c2ccccc2C(=O)N1c1cccc2ccccc12,inactive
8,CC(C)Cn1c(N2CCN(C(=O)/C=C/c3ccccc3)CC2)nc2ccccc21,inactive
9,CCOc1ccc(N2C(=O)Nc3ccccc3C2(O)C(=O)NCc2ccco2)cc1 (stereo not given),inactive
10,CC(C)c1ccccc1OCC(O)CN(CC(O)COc1cccc2ccccc12)C(C)C (stereo not given),-10 (active)
11,Cc1ccc(C)c(N2CCN(C(=O)CCc3nc4ccccc4[nH]3)CC2)c1,inactive
12,COc1ccc(/C=C(/NC(=O)c2ccc(C)cc2)c2nc3ccccc3[nH]2)cc1OC,inactive
13,COc1ccc(OCc2cc(C(=O)N3CCCC3)no2)c2ccccc12,-7 (active)
14,Cc1ccc(SCC(=O)c2cc(C)c(OC(=S)N(C)C)c(C)c2)cc1,-8.33 (active)
15,COC(=O)c1cccc(N(CC(=O)NCC2CCCO2)C(=O)CCC(=O)Nc2cc(C)on2)c1 (stereo not given),inactive
16,CCc1c(C)sc(NC(=O)c2cccs2)c1C(N)=O,inactive
17,C[C@@H](C(=O)N1CCNCC1)n1cc(CCC(=O)O)nn1,inactive
18,O=C(c1ccccc1Oc1ccccc1)N1CCN(c2ccc(F)cc2)CC1,inactive
19,CC(C)Cn1c(CCC(=O)O)ccc1-c1cccs1,-7.21 (active)
20,CCOC(=O)C1(Cc2ccccc2C)CCCN(C(=O)c2ccc(COC)o2)C1 (stereo not given),inactive
21,COc1cccc(/C=N/Nc2ncc(C(F)(F)F)cc2Cl)c1O,inactive
